Experimental data reported in ChEMBL document CHEMBL1134576, “Discovery of potent antagonists of leukocyte function-associated antigen-1/intercellular adhesion molecule-1 interaction. 3. Amide (C-ring) structure-activity relationship and improvement of overall properties of arylthio cinnamides” (J Med Chem, 2001).
≈ marks a conversion by molar mass, not a printed value. Where “and” joins values, the source holds several entries; their conditions need not be identical. Equal entries are not always repeated.

How the values were obtained:
[1] = molecular target: Intercellular adhesion molecule (ICAM-1), Integrin alpha-L/beta-2 (Homo sapiens, UniProt P05107+P20701); assay: Ability to antagonise the Leukocyte function-associated Antigen-1/ Intracellular Adhesion molecule-1 interaction (LFA-1/ICAM-1); type: functional
JY = assay: Inhibition of JY8 cell adhesion process (The assay was run with 1% fetal bovine serum); type: functional, cell-based; conditions: Homo sapiens, JY-8
Method in brief: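 JY-8 cells […] in the presence of 1% fetal bovine serum. Six concentrations from 6.4 × 10^-9 to 2 × 10^-5 were run in duplicate. IC50 is the mean of repeat measurements, with the range given.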

[2] = Mean residence time after po dose in rat; type: ADME, organism-based; conditions: in vivo
Method in brief: (§1)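 Rats (n = 4/group) received 5 mg/kg either iv as a slow jugular bolus or po by gavage. The terminal-phase rate constant gave t1/2 and AUC extrapolated to infinity. F compares oral with iv AUC.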

[3] = Clearance after iv dose in rat; conditions: in vivo
[4] = Oral bioavailability in rat; type: ADME, organism-based; conditions: in vivo; method in brief: as §1
[5] = Half life period after iv dose in rat; type: ADME, organism-based; conditions: in vivo; method in brief: as §1
Rattus norvegicus [6] = assay: Cmax value after po dose in rat; type: ADME, organism-based; parameters: route oral; conditions: in vivo; method in brief: as §1
[7] = Cmax value after po dose; type: ADME, organism-based; parameters: route oral; conditions: in vivo
[8] = Percent oral bioavailability after po dose; type: ADME, organism-based; conditions: eutheria, in vivo
Rattus norvegicus [9] = assay: rate pressure product in a rat model of reperfusion after 60 min at 50 mg/kg dose; type: functional
Rattus norvegicus [10] = assay: mean arterial pressure in a rat model of reperfusion after 120 min at 3 mg/kg dose; type: functional, Artery
Rattus norvegicus [11] = assay: heart rate pressure in a rat model of reperfusion after 5 min at 3 mg/kg dose; type: functional
Rattus norvegicus [12] = assay: heart rate in a rat model of reperfusion after 60 min at 50 mg/kg dose; type: functional
Canis familiaris [13] = assay: Cmax value after po dose in dog; conditions: in vivo
[14] = Clearance after intravenous dose in rat; conditions: in vivo, CL
Rattus norvegicus [15] = assay: Clearance after intravenous dose in rat; conditions: in vivo
Rattus norvegicus [16] = assay: rate pressure product in a rat model of ischemia after 15 min at 3 mg/kg dose; type: functional
Rattus norvegicus [17] = assay: rate pressure product in a rat model of reperfusion after 60 min at 3 mg/kg dose; type: functional
Rattus norvegicus [18] = assay: heart rate in a rat model of ischemia after 15 min at 50 mg/kg dose; type: functional
Rattus norvegicus [19] = assay: rate pressure product in a rat model of reperfusion after 180 min at 50 mg/kg dose; type: functional
Rattus norvegicus [20] = assay: rate pressure product in a rat model of reperfusion after 180 min at 3 mg/kg dose; type: functional
Rattus norvegicus [21] = assay: heart rate in a rat model of ischemia immediately prior to the occlusion at 50 mg/kg dose; type: functional
Rattus norvegicus [22] = assay: heart rate in a rat model of ischemia immediately prior to the occlusion at 3 mg/kg dose; type: functional
Rattus norvegicus [23] = assay: heart rate in a rat model of reperfusion after 180 min at 50 mg/kg dose
Rattus norvegicus [24] = assay: mean arterial pressure in a rat model of ischemia after 15 min at 3 mg/kg dose; type: functional, Artery
Rattus norvegicus [25] = assay: Half life period after intravenous dose in rat; type: ADME, organism-based; conditions: in vivo; method in brief: as §1
Rattus norvegicus [26] = assay: mean arterial pressure in a rat model of reperfusion after 60 min at 3 mg/kg dose; type: functional, Artery
Rattus norvegicus [27] = assay: mean arterial pressure in a rat model of reperfusion after 180 min at 50 mg/kg dose; type: functional, Artery
Rattus norvegicus [28] = assay: mean arterial pressure in a rat model of ischemia immediately prior to the occlusion at 3 mg/kg dose; type: functional, Artery
Rattus norvegicus [29] = assay: heart rate pressure in a rat model of reperfusion after 180 min at 3 mg/kg dose; type: functional
Rattus norvegicus [30] = assay: rate pressure product in a rat model of ischemia immediately prior to the occlusion at 3 mg/kg dose; type: functional
Rattus norvegicus [31] = assay: rate pressure product in a rat model of reperfusion after 5 min at 3 mg/kg dose; type: functional
Rattus norvegicus [32] = assay: rate pressure product in a rat model of reperfusion after 120 min at 50 mg/kg dose; type: functional
Canis familiaris [33] = assay: Mean residence time after po dose in dog; conditions: in vivo
Rattus norvegicus [34] = assay: rate pressure product in a rat model of reperfusion after 120 min at 3 mg/kg dose; type: functional
Rattus norvegicus [35] = assay: mean arterial pressure in a rat model of ischemia after 15 min at 50 mg/kg dose; type: functional, Artery
Rattus norvegicus [36] = assay: mean arterial pressure in a rat model of reperfusion after 5 min at 3 mg/kg dose; type: functional, Artery
Rattus norvegicus [37] = assay: heart rate in a rat model of ischemia after 15 min at 3 mg/kg dose; type: functional
Rattus norvegicus [38] = assay: heart rate pressure in a rat model of reperfusion after 120 min at 3 mg/kg dose; type: functional
Rattus norvegicus [39] = assay: heart rate in a rat model of reperfusion after 120 min at 50 mg/kg dose
Rattus norvegicus [40] = assay: rate pressure product in a rat model of ischemia after 15 min at 50 mg/kg dose; type: functional
Rattus norvegicus [41] = assay: mean arterial pressure in a rat model of reperfusion after 180 min at 3 mg/kg dose; type: functional, Artery
Rattus norvegicus [42] = assay: rate pressure product in a rat model of reperfusion after 5 min at 50 mg/kg dose; type: functional
Rattus norvegicus [43] = assay: mean arterial pressure in a rat model of reperfusion after 60 min at 50 mg/kg dose; type: functional, Artery
Rattus norvegicus [44] = assay: rate pressure product in a rat model of ischemia immediately prior to the occlusion at 50 mg/kg dose; type: functional
Rattus norvegicus [45] = assay: mean arterial pressure in a rat model of reperfusion after 120 min at 50 mg/kg dose; type: functional, Artery
Rattus norvegicus [46] = assay: heart rate in a rat model of reperfusion after 5 min at 50 mg/kg dose; type: functional
Rattus norvegicus [47] = assay: mean arterial pressure in a rat model of reperfusion after 5 min at 50 mg/kg dose; type: functional, Artery
Rattus norvegicus [48] = assay: mean arterial pressure in a rat model of ischemia immediately prior to the occlusion at 50 mg/kg dose; type: functional, Artery
Rattus norvegicus [49] = assay: heart rate pressure in a rat model of reperfusion after 60 min at 3 mg/kg dose; type: functional

Sequence of Intercellular adhesion molecule (ICAM-1), Integrin alpha-L/beta-2 (P20701 whole entry): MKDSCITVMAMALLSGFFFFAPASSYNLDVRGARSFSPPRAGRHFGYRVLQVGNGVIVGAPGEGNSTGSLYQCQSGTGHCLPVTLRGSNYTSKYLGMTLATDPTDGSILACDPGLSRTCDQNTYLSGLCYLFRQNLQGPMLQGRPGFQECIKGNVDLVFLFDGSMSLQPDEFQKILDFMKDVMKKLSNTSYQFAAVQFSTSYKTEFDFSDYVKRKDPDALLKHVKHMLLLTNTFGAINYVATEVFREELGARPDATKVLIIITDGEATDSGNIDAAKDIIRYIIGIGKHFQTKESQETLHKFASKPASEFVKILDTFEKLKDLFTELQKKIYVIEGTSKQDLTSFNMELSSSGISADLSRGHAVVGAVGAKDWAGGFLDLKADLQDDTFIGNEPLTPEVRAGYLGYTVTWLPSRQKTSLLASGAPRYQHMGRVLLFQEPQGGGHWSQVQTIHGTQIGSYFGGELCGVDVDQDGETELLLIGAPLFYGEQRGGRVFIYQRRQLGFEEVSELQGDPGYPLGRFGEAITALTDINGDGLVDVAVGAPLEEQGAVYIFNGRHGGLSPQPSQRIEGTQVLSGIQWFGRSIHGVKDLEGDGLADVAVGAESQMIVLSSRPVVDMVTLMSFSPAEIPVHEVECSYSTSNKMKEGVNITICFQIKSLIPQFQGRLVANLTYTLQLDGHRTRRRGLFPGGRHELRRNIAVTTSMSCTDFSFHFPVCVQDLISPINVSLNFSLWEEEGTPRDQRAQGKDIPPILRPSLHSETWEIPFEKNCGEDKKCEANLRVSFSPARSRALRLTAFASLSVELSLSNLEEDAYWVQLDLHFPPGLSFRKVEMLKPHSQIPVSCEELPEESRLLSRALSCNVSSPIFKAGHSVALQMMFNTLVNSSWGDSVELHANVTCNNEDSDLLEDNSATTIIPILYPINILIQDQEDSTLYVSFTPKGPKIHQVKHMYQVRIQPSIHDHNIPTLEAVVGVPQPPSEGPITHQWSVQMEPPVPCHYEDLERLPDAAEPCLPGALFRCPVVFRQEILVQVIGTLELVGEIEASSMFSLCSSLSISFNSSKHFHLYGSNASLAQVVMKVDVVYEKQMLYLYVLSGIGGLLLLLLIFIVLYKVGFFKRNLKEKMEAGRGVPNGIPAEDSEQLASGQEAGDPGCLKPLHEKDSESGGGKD
Sequence of Intercellular adhesion molecule (ICAM-1), Integrin alpha-L/beta-2 (P05362 whole entry, further chain): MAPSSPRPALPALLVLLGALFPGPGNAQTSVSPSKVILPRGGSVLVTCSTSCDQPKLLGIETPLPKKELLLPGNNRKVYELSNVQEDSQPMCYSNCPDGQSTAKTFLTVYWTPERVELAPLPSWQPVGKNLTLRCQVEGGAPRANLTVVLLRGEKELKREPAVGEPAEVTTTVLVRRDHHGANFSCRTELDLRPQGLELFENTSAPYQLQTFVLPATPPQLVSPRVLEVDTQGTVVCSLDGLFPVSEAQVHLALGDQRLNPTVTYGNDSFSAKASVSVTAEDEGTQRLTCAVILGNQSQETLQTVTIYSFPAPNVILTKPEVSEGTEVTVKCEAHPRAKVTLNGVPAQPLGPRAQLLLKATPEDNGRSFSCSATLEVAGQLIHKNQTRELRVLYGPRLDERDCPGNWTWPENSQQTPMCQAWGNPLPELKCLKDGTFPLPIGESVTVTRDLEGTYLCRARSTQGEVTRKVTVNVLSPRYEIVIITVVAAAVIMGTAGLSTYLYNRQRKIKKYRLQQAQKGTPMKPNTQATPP
Sequence of Intercellular adhesion molecule (ICAM-1), Integrin alpha-L/beta-2 (P05107 whole entry): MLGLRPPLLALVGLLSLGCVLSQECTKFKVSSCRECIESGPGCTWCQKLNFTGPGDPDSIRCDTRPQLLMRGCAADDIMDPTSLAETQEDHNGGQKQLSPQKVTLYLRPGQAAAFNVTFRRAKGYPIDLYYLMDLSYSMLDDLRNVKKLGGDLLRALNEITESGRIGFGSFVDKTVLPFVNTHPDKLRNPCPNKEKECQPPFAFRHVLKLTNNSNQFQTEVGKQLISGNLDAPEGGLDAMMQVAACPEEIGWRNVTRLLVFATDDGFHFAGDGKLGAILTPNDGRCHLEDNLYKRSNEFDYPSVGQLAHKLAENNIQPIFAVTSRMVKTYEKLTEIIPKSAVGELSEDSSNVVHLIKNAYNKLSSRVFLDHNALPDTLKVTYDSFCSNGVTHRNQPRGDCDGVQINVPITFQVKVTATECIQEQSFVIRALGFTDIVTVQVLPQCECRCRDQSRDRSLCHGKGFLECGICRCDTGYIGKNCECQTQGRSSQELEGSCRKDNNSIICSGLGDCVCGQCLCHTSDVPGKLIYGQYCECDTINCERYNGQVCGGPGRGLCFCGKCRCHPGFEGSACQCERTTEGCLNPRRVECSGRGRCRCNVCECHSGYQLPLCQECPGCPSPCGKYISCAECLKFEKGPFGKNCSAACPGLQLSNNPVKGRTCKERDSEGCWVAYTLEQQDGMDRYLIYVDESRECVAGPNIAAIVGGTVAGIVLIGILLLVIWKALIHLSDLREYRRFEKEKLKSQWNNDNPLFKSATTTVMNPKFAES

CC(C)c1ccccc1Sc1ccc(/C=C/C(=O)N2CCN(C)CC2)cc1[N+](=O)[O-]
IC50 [1]: 130 nM

CC(C)c1ccccc1Sc1ccc(/C=C/C(=O)N2CCN(C(=O)c3ccncc3)CC2)cc1[N+](=O)[O-]
IC50 (JY): 20 nM | IC50 [1]: 66 nM

COC(=O)C1CNCCN1C(=O)/C=C/c1ccc(Sc2ccccc2C(C)C)c([N+](=O)[O-])c1 (configuration not stated)
IC50 [1]: 340 nM

COC(=O)C1CN(C(=O)/C=C/c2ccc(Sc3ccccc3C(C)C)c([N+](=O)[O-])c2)CCN1C (configuration not stated)
IC50 (JY): 110 nM | IC50 [1]: 45 nM

CC(C)c1ccccc1Sc1ccc(/C=C/C(=O)N2CCC(C(=O)O)CC2)cc1[N+](=O)[O-]
MRT [2]: 3.5 h | IC50 (JY): 165 nM | clearance [3]: 13.2 mL/min/kg | bioavailability [4]: 21% | half-life [5]: 1.15 h | Cmax (Rattus norvegicus [6]): 0.5 ug m l-1 | IC50 [1]: 31 nM

CC(C)c1ccccc1Sc1ccc(/C=C/C(=O)N2CCCC(C(=O)O)C2)cc1[N+](=O)[O-] (configuration not stated)
MRT [2]: 11.3 h | IC50 (JY): 90 nM | clearance [3]: 35 mL/min/kg | bioavailability [4]: 19% | half-life [5]: 0.4 h | Cmax (Rattus norvegicus [6]): 0.45 ug m l-1 | IC50 [1]: 30 nM

CC(C)c1ccccc1Sc1ccc(/C=C/C(=O)N2CCC(=O)CC2)cc1[N+](=O)[O-]
IC50 (JY): 240 nM | IC50 [1]: 60 nM

COC(=O)C1CN(C(=O)/C=C/c2ccc(Sc3ccccc3C(C)C)c([N+](=O)[O-])c2)CCN1 (configuration not stated)
IC50 (JY): 98 nM | IC50 [1]: 60 nM

CC(C)c1ccccc1Sc1ccc(/C=C/C(=O)N2CCOC(c3nnn[nH]3)C2)cc1[N+](=O)[O-] (configuration not stated)
IC50 (JY): 2 nM | IC50 [1]: 20 nM

CNC(=O)N1CCN(C(=O)/C=C/c2ccc(Sc3ccccc3C(C)C)c([N+](=O)[O-])c2)CC1
IC50 [1]: 25 nM

CC(C)c1ccccc1Sc1ccc(/C=C/C(=O)N2CCC3(CC2)OCCO3)cc1[N+](=O)[O-]
IC50 [1]: 55 nM

O=C(O)C1CCN(C(=O)/C=C/c2ccc(Sc3ccc4c(c3)OCCO4)c(C(F)(F)F)c2)CC1
MRT [2]: 6.7 h | IC50 (JY): 150 nM | clearance [3]: 2 mL/min/kg | bioavailability [4]: 39% | half-life [5]: 3.9 h | Cmax (Rattus norvegicus [6]): 2.8 ug m l-1 | IC50 [1]: 30 nM

CC(C)c1ccccc1Sc1ccc(/C=C/C(=O)N2CCNC(CO)C2)cc1[N+](=O)[O-] (configuration not stated)
clearance [3]: 53.3 mL/min/kg | Solubility (Water solubility): 5 µg/mL (≈ 11.3 µM) | bioavailability [4]: 0% | half-life [5]: 1.9 h | Cmax (Rattus norvegicus [6]): 0 ug m l-1 | IC50 [1]: 280 nM

CC(C)c1ccccc1Sc1ccc(/C=C/C(=O)N2CCNCC2)cc1[N+](=O)[O-]
IC50 [1]: 450 nM

CC(C)c1ccccc1Sc1ccc(/C=C/C(=O)N2CCNC(C(=O)N(C)C)C2)cc1[N+](=O)[O-] (configuration not stated)
IC50 [1]: 75 nM

CC(=O)N1CCN(C(=O)/C=C/c2ccc(Sc3ccccc3C(C)C)c([N+](=O)[O-])c2)CC1 [A-286982]
clearance (Clearance after iv dose): 45 mL/min/kg | Cmax [7]: 0 ug m l-1 | bioavailability [8]: 0% | Solubility (Water solubility): < 1 µg/mL

CC(C)c1ccccc1Sc1ccc(/C=C/C(=O)N2CC=CC2C(=O)O)cc1C(F)(F)F (configuration not stated)
IC50 [1]: 130 nM

COC(=O)N1CCN(C(=O)/C=C/c2ccc(Sc3ccccc3C(C)C)c([N+](=O)[O-])c2)C(C(=O)O)C1 (configuration not stated)
IC50 [1]: 130 nM

O=C(O)C1CCCN(C(=O)/C=C/c2ccc(Sc3ccc4c(c3)OCCO4)c(C(F)(F)F)c2)C1 (configuration not stated)
RPP (Rattus norvegicus [9]): 46700 mmHg beats min-1 | MAP (Rattus norvegicus [10]): 85 mmHg | HR (Rattus norvegicus [11]): 379 beats min-1 | HR (Rattus norvegicus [12]): 396 beats min-1 | Cmax (Canis familiaris [13]): 3700 ng/mL | clearance [14]: 4.83 mL/min/kg | clearance (Rattus norvegicus [15]): 5.67 mL/min/kg | RPP (Rattus norvegicus [16]): 41800 mmHg beats min-1 | RPP (Rattus norvegicus [17]): 38100 mmHg beats min-1 | HR (Rattus norvegicus [18]): 400 beats min-1 | RPP (Rattus norvegicus [19]): 32000 mmHg beats min-1 | RPP (Rattus norvegicus [20]): 35100 mmHg beats min-1 | HR (Rattus norvegicus [21]): 419 beats min-1 | HR (Rattus norvegicus [22]): 393 beats min-1 | HR (Rattus norvegicus [23]): 399 beats min-1 | MAP (Rattus norvegicus [24]): 107 mmHg | T1/2 (Rattus norvegicus [25]): 2.3 h and 5.7 h | MAP (Rattus norvegicus [26]): 99 mmHg | MAP (Rattus norvegicus [27]): 80 mmHg | MAP (Rattus norvegicus [28]): 118 mmHg | HR (Rattus norvegicus [29]): 376 beats min-1 | MRT [2]: 5 h | IC50 (JY): 140 nM | RPP (Rattus norvegicus [30]): 46400 mmHg beats min-1 | RPP (Rattus norvegicus [31]): 37500 mmHg beats min-1 | RPP (Rattus norvegicus [32]): 38100 mmHg beats min-1 | MRT (Canis familiaris [33]): 5.7 h | RPP (Rattus norvegicus [34]): 31800 mmHg beats min-1 | MAP (Rattus norvegicus [35]): 105 mmHg | F [4]: 29% and 55% | MAP (Rattus norvegicus [36]): 98 mmHg | HR (Rattus norvegicus [37]): 391 beats min-1 | HR (Rattus norvegicus [38]): 371 beats min-1 | HR (Rattus norvegicus [39]): 397 beats min-1 | RPP (Rattus norvegicus [40]): 42700 mmHg beats min-1 | MAP (Rattus norvegicus [41]): 95 mmHg | RPP (Rattus norvegicus [42]): 40200 mmHg beats min-1 | MAP (Rattus norvegicus [43]): 118 mmHg | RPP (Rattus norvegicus [44]): 54000 mmHg beats min-1 | MAP (Rattus norvegicus [45]): 96 mmHg | Cmax (Rattus norvegicus [6]): 1.5 ug m l-1 | HR (Rattus norvegicus [46]): 382 beats min-1 | MAP (Rattus norvegicus [47]): 105 mmHg | MAP (Rattus norvegicus [48]): 128 mmHg | IC50 [1]: 25 nM | HR (Rattus norvegicus [49]): 382 beats min-1

CC(=O)N1CCN(C(=O)/C=C/c2ccc(Sc3ccccc3C(C)C)c([N+](=O)[O-])c2)CC1C(=O)O (configuration not stated)
IC50 [1]: 680 nM

CC(C)c1ccccc1Sc1ccc(/C=C/C(=O)N2CCC(S(=O)(=O)O)CC2)cc1[N+](=O)[O-]
IC50 [1]: 90 nM
